Compound activity (PubChem)
OXTR potentiator = potentiators of human oxytocin receptor; P30559; CHO-OTR cells, Fluo-8 calcium fluorescence, potentiator mode; 0% = oxytocin EC15, 100% = EC100; activation, % at 3 µM; 320,000 tested, 0.061% active;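 active means activation above that plate's cutoff, the mean activation of tested compounds plus 3 SD, cut at about 6.6% in these data, passing the limit was not always enough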;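 further: 100% uses oxytocin at 75 nM as the full agonist control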
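Assay system: CHO cell line stably expressing human OTR | Also added: Oxytocin at about EC15, sub-maximal agonist stimulus | Times: Compound 6 min at room temperature before oxytocin, 100 s read | Measured by: Fluo-8 intracellular calcium fluorescence, ex 470-495, em 515-575 nm | Controls: EC15 oxytocin alone as 0%, 75 nM oxytocin as 100%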
OXTR ag = human OXTR agonism. P30559. CHO-OTR cells, Fluo-8 calcium fluorescence; normalized: DMSO 0%, oxytocin 100%. 320,000 tested, 0.32% active. AID 2435. activation, % at 3 µM;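 active means activation above the mean of all tested compounds plus 3 SD, cutoff set per screening run, cut at about 20% in these data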;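 further: peak over basal fluorescence ratio from a 100 s FLIPR kinetic read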
CHRM4 antagonist = blocks acetylcholine activation of human M4 receptor; P08173; CHO-hM4 cells, ACh EC80, Fluo-8 calcium fluorescence; inhibition, % at 3 µM; 360,000 tested, 0.73% active; AID 624125;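 active means inhibition above its plate's cutoff, the mean inhibition of sample wells plus 3 SD, cut at about 27% in these data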;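 further: 0% = acetylcholine EC80 with DMSO and 100% = DMSO without agonist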
M4 ag = CHRM4 agonism in calcium assay; 360,000 tested, 0.14% active; AID 624127; P08173; activation, % at 3 µM; CHO-K1 hM4/Gqi5, Fluo-8 calcium fluorescence; vehicle 0%, full acetylcholine response 100%;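 active means activation above the run mean over all test wells plus 3 SD, cut at about 32% in these data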;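 further: peak over basal fluorescence ratio per well then scaled between controls; 0% = DMSO wells and 100% = acetylcholine at EC100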
V1aR counter = counter-screen for oxytocin receptor agonists: human V1a receptor agonists | P37288 | CHO-V1R cells, Fluo-8 calcium fluorescence, agonist mode; 0% DMSO, 100% 3 nM vasopressin | activation, % at 3 µM | 320,000 tested, 0.25% active | AID 2797;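 active means activation above the mean activation of all tested compounds plus 3 SD, per screening run, cut at about 20% in these data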;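 further: signal is peak over basal fluorescence ratio across a 100 second FLIPR read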
Target sequence (P37288 whole entry, looked up): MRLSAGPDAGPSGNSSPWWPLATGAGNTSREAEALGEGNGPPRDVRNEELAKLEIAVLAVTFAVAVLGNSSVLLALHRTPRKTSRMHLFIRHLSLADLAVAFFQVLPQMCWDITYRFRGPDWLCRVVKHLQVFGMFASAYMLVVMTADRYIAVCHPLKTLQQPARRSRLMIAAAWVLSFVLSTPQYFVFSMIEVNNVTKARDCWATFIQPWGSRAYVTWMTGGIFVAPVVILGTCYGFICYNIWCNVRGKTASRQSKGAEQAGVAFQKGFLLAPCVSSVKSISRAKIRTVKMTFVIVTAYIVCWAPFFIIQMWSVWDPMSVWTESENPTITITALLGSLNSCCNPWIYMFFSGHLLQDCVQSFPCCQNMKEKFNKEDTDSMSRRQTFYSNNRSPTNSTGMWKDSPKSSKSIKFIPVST
CHRM4 PAM = potentiates acetylcholine response at human M4 receptor. 360,000 tested, 0.4% active. activation, % at 3 µM. P08173. CHO-K1 hM4/Gqi5, Fluo-8 calcium fluorescence, ACh EC20; 0% = ACh EC20, 100% = maximal ACh;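 active means activation above its plate's cutoff, the mean activation of sample wells plus 3 SD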
The depositor's hits bear a star; / = no result shown. The list is not random: actives were taken first. Their share in the collection is about 1.5%.

SMILES | OXTR potentiator | OXTR ag | CHRM4 antagonist | M4 ag | V1aR counter | CHRM4 PAM
COc1ccccc1NS(=O)(=O)c1cccc(C(=O)N2CCN(C(=O)c3ccco3)CC2)c1 | -4 | 0 | 7 | 2 | 1 | 2
COc1ccc(CCNC(=O)Cn2cnc3sc(C)c(-c4ccc(F)cc4)c3c2=O)cc1OC | -36 | 20* | -7 | 9 | 23* | 1
CCN(CC)S(=O)(=O)c1ccc(C(C)NC(=O)C2CCCN2C(=O)c2cccs2)cc1 (stereo unspecified) | -7 | -1 | -8 | 1 | 1 | 0
CCS(=O)(=O)N1CCN(c2ncnc3sc(C)c(C)c23)CC1 | -9 | 1 | -9 | 8 | 0 | 21*
COC(=O)C1=C(C)NC(C)=C(C(=O)OC)C1C(=O)OCC(=O)NC1CCCCC1C (stereo unspecified) | / | / | 9 | 3 | / | -2
O=C(O)CP(=O)(c1ccccc1)c1ccccc1 | -13 | 0 | 2 | 1 | 0 | 22*
CCCCNC(=O)C(NC(=O)c1ccc2ccccc2c1)C(=O)c1ccccc1 (stereo unspecified) | / | / | -6 | 5 | / | 3
CCCS(=O)(=O)N1CCC(C(=O)NCCN(C)Cc2ccccc2)CC1 | 3 | 1 | 9 | 0 | 0 | 11
COc1cccc(Cn2nnc(C(=O)Nc3cc(C)ccc3OC)c2N)c1 | -1 | 0 | -13 | 0 | 1 | 18*
CCCCCCCCCCCCCCCC[n+]1cccc2ccccc21 | -5 | -1 | 52* | -1 | 1 | -15
CCCCCCN1C2=NCCN2c2ccccc21 | 0 | 0 | 29* | 3 | 1 | -22
CCOC(=O)CN1C(=O)CSc2ccccc21 | -5 | 0 | 33* | 0 | 2 | 8
O=C(Cn1ccccc1=S)c1ccc(Cl)c(Cl)c1 | -12 | -1 | -1 | 2 | 1 | -3
CN1/C(=C/C=C/c2n(C)c3cc([N+](=O)[O-])c([N+](=O)[O-])cc3[n+]2C)C(C)(C)c2ccccc21 | / | / | 7 | -1 | / | -7
CCOC(=O)c1cc(-c2ccc3c(c2)OCCO3)n[nH]1 | -11 | -3 | -17 | -1 | -1 | 27*
COc1cc(CNC[C@H]2O[C@@H](n3cc(C)c(=O)[nH]c3=O)C[C@@H]2O)ccc1OCc1cccc(Cl)c1 | / | / | -11 | 0 | / | 8
CCNC(=O)c1cc2c(c(-c3cccc(-c4cc5ccccc5o4)c3)n1)[C@H](CCO)N(C(=O)NC(C)C)C2 | / | / | 29* | 15 | / | -9
Cc1ccc(C(=O)N2CCN(Cc3ccccc3)CC2)cc1S(=O)(=O)N1CCOCC1 | / | / | 1 | 2 | / | 2
COc1cccc(NC(=O)CN(C)C(=O)c2cc(-c3ccccc3)nn2-c2ccccc2)c1 | -7 | -1 | -15 | 4 | 0 | 18*
COc1ccc(C(=O)NC(=S)NNC(=O)c2c(-c3ccccc3)noc2C)cc1OC | -17 | 21* | -8 | 7 | 29* | -3
CCCCc1cc(=O)oc2cc(OCc3cc(OC)c(OC)c(OC)c3)c(Cl)cc12 | -5 | 0 | -4 | 3 | 0 | 16*
CC(C)C(=O)N1CCC1(C)C(=O)Nc1ccc(-n2cccc2)cc1 (stereo unspecified) | / | / | -6 | 1 | / | 1
CCOc1ccc(-c2c(C(=O)N/N=C/c3ccc(OC(C)C)cc3)nnn2-c2nonc2N)cc1 | 8 | 21* | -8 | 10 | 23* | 5
COc1ccc(NC(=O)COC(=O)C2CC(=O)N(c3ccc(C)cc3)C2)cc1 (stereo unspecified) | -1 | 1 | -19 | -1 | 4 | 4
COC(C[C@@H]1O[C@H]1C(=O)COCc1ccccc1)OC | -1 | 1 | -1 | 2 | 1 | 25*
SMILES | OXTR potentiator | OXTR ag | CHRM4 antagonist | M4 ag | V1aR counter | CHRM4 PAM
Cn1c(/C(C#N)=C/c2ccc(O)cc2)nc2ccccc21 | -4 | 2 | -1 | 1 | 0 | 3
CCc1ccc(NC(=S)NC2CC3CCCC(C2)N3Cc2ccccc2)cc1 (stereo unspecified) | -6 | 6 | 0 | 6 | 3 | -16
CC(C)n1cc(/C(N)=N/O)c(=O)n(Cc2ccccc2)c1=O | 6 | 1 | 22 | 6 | 5 | 13*
C=C1CC2(CC(c3ccccc3)OC(c3ccccc3)C2)OC1=O (stereo unspecified) | / | / | 4 | 3 | / | -1
CCCCc1ccc(NC(=O)CSc2nc3ncccc3[nH]2)cc1 | -11 | 5 | 33* | 21 | 6 | -11
CC[C@H](C)[C@H]1CNC(=S)N1CC1CCN(CCCC2CCCC2)CC1 | / | / | 27* | 2 | / | -14
CCCC(=O)Nc1ccc(OCC(O)CNC(C)C)c(C(C)=O)c1 (stereo unspecified) | -1 | 0 | 100* | 2 | 0 | -18
Cc1ccc(NC(=O)NCCCc2ccccc2)cc1 | 1 | 0 | 6 | 6 | 1 | -7
Cc1ccccc1NC(=O)CN1C(=O)S/C(=C/c2cccnc2)C1=O | -10 | 0 | -8 | 1 | 0 | 1
O=C(COC(=O)CNS(=O)(=O)c1ccccc1)Nc1ccc(Cl)cn1 | 0 | 1 | 0 | 2 | 1 | 3
N#Cc1c(-c2ccccc2Cl)cc(C2CC2)nc1N | -8 | 36* | -14 | 62* | 30* | 7
Cc1cc(/C=C2\NC(=S)N(C)C2=O)ccc1N1CCCC1 | -20 | 69* | 45* | 82* | 79* | -25
Cc1cc(NC(=O)CN2CCN(Cc3ccccc3)CC2)nc2c1c(=O)oc1ccccc12 | 1 | 0 | / | / | 0 | /
COC(=O)[C@@]1(Sc2ccc(C)cc2)CC(=O)N(c2ccc(Cl)cc2)[C@@H]1c1ccccc1 | / | / | -2 | 0 | / | 1
CC(C)(C)c1ccc(C(=O)NC(=S)NNC(=O)c2cccs2)cc1 | -11 | 101* | 14 | 109* | 93* | -19
COC(=O)c1c(O)cc(C(C)(C)C)n(-c2ccc(F)cc2)c1=O | 0 | -1 | -1 | -1 | 0 | 37*
CCCCCCCCCCCC1N=C(N)NC(CCCO)=C1C(=O)OC (stereo unspecified) | / | / | -7 | 0 | / | -1
CCCCNc1c(-c2ccc(SC(C)CC)c(OC)c2)nc2ccc(C)cn12 (stereo unspecified) | -11 | -3 | 55* | 16 | 0 | -12
COc1ccc(C2C=C(c3ccc(Br)s3)Nc3ncnn32)cc1OC (stereo unspecified) | -23 | 23* | / | / | 17 | /
CCOC(=O)N1CCN(c2ncc(C(F)(F)F)cc2Cl)CC1 | -7 | -2 | -6 | 1 | 0 | 23*
O=C(Nc1nc(-c2ccc3ccccc3c2)cs1)c1ccc(N2C(=O)CCC2=O)cc1 | -5 | 3 | 1 | 1 | 2 | 1
COc1cccc(OC)c1C(=O)Nc1cccc(S(=O)(=O)Nc2ccccc2Cl)c1 | -6 | 0 | -13 | 3 | 2 | 5
CCC(=O)N1CCN(C(=O)c2ccccc2)CC1 | -1 | 0 | 75* | 0 | 1 | -16
